Measurements published in ChEMBL document CHEMBL4342493, “Design and Optimization of 3'-(Imidazo[1,2-a]pyrazin-3-yl)-[1,1'-biphenyl]-3-carboxamides as Selective DDR1 Inhibitors” (ACS Med Chem Lett, 2020).

Experiments:
[1] = target: Dual specificity protein kinase CLK4 (Homo sapiens, UniProt Q9HAZ1); experiment: Binding affinity to wild-type human partial length CLK4 (R135 to K481 residues) expressed in bacterial expression system after 1 hr by Kinomescan method
Summary of the method: (§1)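 KINOMEscan binding; Kd determined for DDR1 and the off-target kinases DDR2, CAMK1D, CLK4 and TTK.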

NCI-H1299 [2] = experiment: Antiproliferative activity against human H1299 cells assessed as reduction in cell viability after 72 hrs by CCK-8 assay; format: functional, cell-based; settings: NCI-H1299, 72 h
Summary of the method: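 CCK-8 proliferation assay in H1299 cells; IC50 derived from dose-response; means of three independent experiments.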

NCI-H1299 [3] = experiment: Antimigratory activity against human H1299 cells assessed as reduction in wound closure at 1.25 uM after 24 hrs by bright field microscopic based wound healing assay relative to control; format: functional; settings: NCI-H1299, 24 h
Summary of the method: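 Wound healing (scratch) migration assay in H1299 cells at 1.25, 2.5 and 5.0 μM; wound closure compared with blank control groups.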

[4] = target: Calcium/calmodulin-dependent protein kinase type 1D (Homo sapiens, UniProt Q8IU85); experiment: Binding affinity to wild-type human partial length CAMK1D (M1 to K299 residues) expressed in bacterial expression system after 1 hr by Kinomescan method; summary of the method: as §1
Chain of Calcium/calmodulin-dependent protein kinase type 1D (Q8IU85 whole entry, the tested form may be a part): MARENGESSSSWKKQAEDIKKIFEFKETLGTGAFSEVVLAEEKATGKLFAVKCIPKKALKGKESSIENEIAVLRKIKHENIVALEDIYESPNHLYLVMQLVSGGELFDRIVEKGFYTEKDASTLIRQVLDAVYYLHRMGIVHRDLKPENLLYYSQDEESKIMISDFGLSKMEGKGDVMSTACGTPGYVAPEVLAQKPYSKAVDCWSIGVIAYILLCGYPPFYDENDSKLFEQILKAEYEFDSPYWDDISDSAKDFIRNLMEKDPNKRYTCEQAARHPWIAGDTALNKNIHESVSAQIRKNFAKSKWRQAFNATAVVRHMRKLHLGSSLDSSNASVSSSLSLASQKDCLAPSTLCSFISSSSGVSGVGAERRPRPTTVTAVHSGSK

[5] = target: T1, Discoidin domain-containing receptor 2 (Homo sapiens, UniProt Q16832); experiment: Inhibition of recombinant human GST-tagged DDR2 cytoplasmic domain (427 to 855 residues) expressed in baculovirus expression system using Fluorescein-poly GAT as substrate incubated for 1 hr in presence of ATP by LanthaScreen Eu kinase assay
T1 sequence (Q16832 whole entry): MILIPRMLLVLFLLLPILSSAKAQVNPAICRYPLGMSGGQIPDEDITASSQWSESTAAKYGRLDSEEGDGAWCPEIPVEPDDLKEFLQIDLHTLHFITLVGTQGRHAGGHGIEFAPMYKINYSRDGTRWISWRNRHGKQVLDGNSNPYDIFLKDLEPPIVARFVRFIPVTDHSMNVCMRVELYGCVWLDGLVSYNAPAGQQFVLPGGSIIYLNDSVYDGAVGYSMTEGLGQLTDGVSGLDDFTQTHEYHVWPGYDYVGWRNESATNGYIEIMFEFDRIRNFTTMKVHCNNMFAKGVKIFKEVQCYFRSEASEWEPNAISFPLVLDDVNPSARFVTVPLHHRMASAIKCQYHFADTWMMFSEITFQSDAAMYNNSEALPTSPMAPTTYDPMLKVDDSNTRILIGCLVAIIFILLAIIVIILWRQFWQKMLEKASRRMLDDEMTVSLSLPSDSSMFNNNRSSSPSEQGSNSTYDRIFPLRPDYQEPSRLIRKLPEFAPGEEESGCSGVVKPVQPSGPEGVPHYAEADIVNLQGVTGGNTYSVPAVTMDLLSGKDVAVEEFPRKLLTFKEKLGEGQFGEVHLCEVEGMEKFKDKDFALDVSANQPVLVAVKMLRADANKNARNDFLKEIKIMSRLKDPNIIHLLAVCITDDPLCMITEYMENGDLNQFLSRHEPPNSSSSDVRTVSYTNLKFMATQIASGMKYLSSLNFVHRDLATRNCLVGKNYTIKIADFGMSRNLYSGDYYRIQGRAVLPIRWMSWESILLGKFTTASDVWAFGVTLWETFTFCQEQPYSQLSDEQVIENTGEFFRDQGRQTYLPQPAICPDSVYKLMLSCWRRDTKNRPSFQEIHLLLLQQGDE
Summary of the method: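 LanthaScreen Eu kinase assay for DDR2; IC50 values are means of three independent experiments, variations <20%.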

Chain of Dual specificity protein kinase CLK4 (Q9HAZ1 whole entry, the tested form may be a part): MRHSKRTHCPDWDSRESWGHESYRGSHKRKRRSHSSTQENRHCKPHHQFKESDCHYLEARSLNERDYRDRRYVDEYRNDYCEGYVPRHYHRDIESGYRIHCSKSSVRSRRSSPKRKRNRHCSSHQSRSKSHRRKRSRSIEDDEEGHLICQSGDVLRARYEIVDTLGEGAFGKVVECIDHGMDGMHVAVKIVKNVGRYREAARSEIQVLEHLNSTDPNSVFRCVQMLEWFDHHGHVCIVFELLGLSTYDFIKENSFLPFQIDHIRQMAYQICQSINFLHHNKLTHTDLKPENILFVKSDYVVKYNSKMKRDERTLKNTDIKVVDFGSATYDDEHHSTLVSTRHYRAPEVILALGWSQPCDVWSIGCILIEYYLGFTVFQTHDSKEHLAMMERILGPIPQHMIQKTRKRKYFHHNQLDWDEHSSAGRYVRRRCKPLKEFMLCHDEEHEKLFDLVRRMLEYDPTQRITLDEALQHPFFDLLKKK

Compound: CCc1ccc(C(=O)Nc2cc(F)cc(C(F)(F)F)c2)cc1-c1cc(C)cc(-c2cnc3cnccn23)c1
- Kd [1]: > 1000 nM
- IC50 (NCI-H1299 [2]): 6600 nM
- inhibition at 1.25 µM (NCI-H1299 [3]): 40%
- Kd [4]: > 1000 nM
- IC50 [5]: 1740 nM
